# Reference: ChEMBL document CHEMBL4251693, “Indolylmaleimide Derivative IM-17 Shows Cardioprotective Effects in Ischemia-Reperfusion Injury” (ACS Med Chem Lett, 2018)
# pIC50: −log10 of the molar value. Activity calls are given as the source filed them. No cut-off for these calls is given here. Peptide text beside a SMILES is read from it. * marks the point of attachment. Cbz = O=C(OCc1ccccc1)*
# What was measured:
# H9c2 [1] = experiment: Cytotoxicity against rat H9c2 cells at 30 uM; format: cell-based; conditions: h9c2, 30 µM
# H9c2 [2] = experiment: Cytoprotective activity against TBHP-induced necrosis in rat H9c2 cells incubated for 4 hrs by LDH release assay; format: functional, cell-based; conditions: H9c2, 4 h
# Summary of the method: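 Rat cardiomyoblast H9c2 cells treated with TBHP (300 μM) with or without test compound; necrotic cell death quantified by LDH release assay.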
# Heart [3] = experiment: Cardioprotective activity against Langendorff isolated Sprague-Dawley rat heart ischemia-reperfusion injury model assessed as suppression of creatine kinase release at 0.3 uM administered for 10 mins as infusion followed by 30 mins of global ischemia and 60 mins of reperfusion; format: functional, tissue-based
# Summary of the method: (§1)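 Isolated rat hearts perfused in Langendorff mode with Krebs-Henseleit buffer. Compound (HCl salt) added to the perfusate for 10 min before no-flow global ischemia of 30 min, then 60 min reperfusion with flow restored. Left ventricular developed pressure recovery taken as heart function; creatine kinase released from myocardium taken as membrane integrity marker.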
# Heart [4] = experiment: Cardioprotective activity against Langendorff isolated Sprague-Dawley rat heart ischemia-reperfusion injury model assessed as improvement in LVDP at 0.3 uM administered for 10 mins as infusion followed by 30 mins of global ischemia and 60 mins of reperfusion; format: functional, tissue-based; summary of the method: as §1
# HL-60 [5] = experiment: Cytoprotective activity against H2O2-induced necrosis in human HL60 cells incubated for 1 hr followed by H2O2 stimulation by LDH release assay; format: functional, cell-based; conditions: HL-60, 1 h
# Summary of the method: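 Necrosis of HL-60 cells induced by H2O2 and quantified as lactate dehydrogenase release from the cytosol; IC50 derived.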
# [6] = Stability in rat liver S9 fraction at 5 uM after 30 mins by HPLC method; format: ADME, subcellular; conditions: s9, 0.5 h
# Jurkat [7] = experiment: Cytoprotective activity against CHX-induced necroptosis in human Jurkat cells assessed as increase in cell viability at 30 uM incubated for 1 hr followed by CHX stimulation by phase contrast microscopy; format: functional, cell-based
# Summary of the method: (§2)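 Jurkat necroptosis induced with FasL (100 ng/mL, 20 h) together with Z-VAD (100 μM) or cycloheximide (5 μM). Test agents were run at 10 μM alongside a necroptosis inhibitor at 30 μM. Viability read by AlamarBlue; morphology examined by phase-contrast imaging.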
# Jurkat [8] = experiment: Cytoprotective activity against FasL-induced necroptosis in human Jurkat cells assessed as increase in cell viability at 30 uM incubated for 1 hr followed by FasL stimulation measured after 20 hrs by phase contrast microscopy; format: functional, cell-based; summary of the method: as §2
# Jurkat [9] = experiment: Cytoprotective activity against Z-VAD-induced necroptosis in human Jurkat cells assessed as increase in cell viability at 30 uM incubated for 1 hr followed by Z-VAD stimulation by Alamar blue assay; format: functional, cell-based; summary of the method: as §2
# Jurkat [10] = experiment: Cytoprotective activity against FasL-induced necroptosis in human Jurkat cells assessed as increase in cell viability at 30 uM incubated for 1 hr followed by FasL stimulation measured after 20 hrs by Alamar blue assay; format: functional, cell-based; summary of the method: as §2
# HL-60 [11] = experiment: Cytoprotective activity against H2O2-induced necrosis in human HL60 cells assessed as increase in cell viability at 1 to 10 uM incubated for 1 hr followed by H2O2 stimulation measured after 3 hrs by Alamar blue assay; format: functional, cell-based
# Summary of the method: (§3)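 HL-60 cells treated with H2O2 (100 μM, 3 h) with or without various cell death inhibitors (cyclophilin D, PARP-1, necroptosis, autophagy). Viability read by AlamarBlue.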
# Jurkat [12] = experiment: Cytoprotective activity against Z-VAD-induced necroptosis in human Jurkat cells assessed as increase in cell viability at 30 uM incubated for 1 hr followed by Z-VAD stimulation by phase contrast microscopy; format: functional, cell-based; summary of the method: as §2
# Jurkat [13] = experiment: Cytoprotective activity against CHX-induced necroptosis in human Jurkat cells assessed as increase in cell viability at 30 uM incubated for 1 hr followed by CHX stimulation by Alamar blue assay; format: functional, cell-based; summary of the method: as §2
# Heart [14] = experiment: Cardioprotective activity against Langendorff isolated Sprague-Dawley rat heart ischemia-reperfusion injury model assessed as suppression of creatine kinase release at 3 uM administered for 10 mins as infusion followed by 30 mins of global ischemia and 60 mins of reperfusion; format: functional, tissue-based; summary of the method: as §1
# Heart [15] = experiment: Cardioprotective activity against Langendorff isolated Sprague-Dawley rat heart ischemia-reperfusion injury model assessed as improvement in LVDP at 3 uM administered for 10 mins as infusion followed by 30 mins of global ischemia and 60 mins of reperfusion; format: functional, tissue-based; summary of the method: as §1
# HL-60 [16] = experiment: Cytoprotective activity against H2O2-induced necrosis in human HL60 cells assessed as increase in cell viability at 10 to 100 uM incubated for 1 hr followed by H2O2 stimulation measured after 3 hrs by Alamar blue assay; format: functional, cell-based; summary of the method: as §3
# Jurkat [17] = experiment: Cytoprotective activity against FasL-induced apoptosis in human Jurkat cells assessed as increase in cell viability at 100 uM incubated for 1 hr followed by FasL stimulation measured after 18 hrs by Alamar blue assay; format: functional, cell-based
# Summary of the method: (§4)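 Jurkat cells exposed to FasL (100 ng/mL, 18 h) with or without test agent (10 μM) or Z-VAD (100 μM). Viability measured by AlamarBlue and morphology by phase-contrast imaging.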
# HL-60 [18] = experiment: Cytoprotective activity against H2O2-induced apoptosis in human HL60 cells assessed as increase in cell viability at 100 uM incubated for 1 hr followed by H2O2 stimulation measured after 4 hrs by Alamar blue assay; format: functional, cell-based
# Summary of the method: (§5)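 HL-60 cells exposed to low-level H2O2 (30 μM, 4 h) with or without test agent (10 μM) or Z-VAD (100 μM). Viability read by AlamarBlue; morphology by phase-contrast imaging.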
# HL-60 [19] = experiment: Cytoprotective activity against H2O2-induced necrosis in human HL60 cells assessed as increase in cell viability at 100 uM incubated for 1 hr followed by H2O2 stimulation measured after 3 hrs by Alamar blue assay; format: functional, cell-based
# Summary of the method: (§6)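 HL-60 cells given a death inducer with or without test agent (10 μM) or Z-VAD (100 μM). Inducers were actinomycin D 1 μM for 6 h, camptothecin 1 μM for 6 h, etoposide 100 μM for 4 h, FasL 100 ng/mL for 18 h, H2O2 100 μM for 3 h, and TBHP 30 μM for 3 h. Viability read by AlamarBlue.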
# HL-60 [20] = experiment: Cytoprotective activity against camptothecin-induced apoptosis in human HL60 cells assessed as increase in cell viability at 100 uM incubated for 1 hr followed by camptothecin stimulation measured after 6 hrs by Alamar blue assay; format: functional, cell-based; summary of the method: as §6
# HL-60 [21] = experiment: Cytoprotective activity against Fas ligand-induced apoptosis in human HL60 cells assessed as increase in cell viability at 100 uM incubated for 1 hr followed by Fas ligand stimulation measured after 18 hrs by Alamar blue assay; format: functional, cell-based; summary of the method: as §6
# HL-60 [22] = experiment: Cytoprotective activity against TBHP-induced necrosis in human HL60 cells assessed as increase in cell viability at 100 uM incubated for 1 hr followed by TBHP stimulation measured after 3 hrs by Alamar blue assay; format: functional, cell-based
# Jurkat [23] = experiment: Cytoprotective activity against FasL-induced apoptosis in human Jurkat cells assessed as increase in cell viability at 100 uM incubated for 1 hr followed by FasL stimulation measured after 18 hrs by phase contrast microscopy; format: functional, cell-based; summary of the method: as §4
# HL-60 [24] = experiment: Cytoprotective activity against etoposide-induced apoptosis in human HL60 cells assessed as increase in cell viability at 100 uM incubated for 1 hr followed by etoposide stimulation measured after 4 hrs by Alamar blue assay; format: functional, cell-based; summary of the method: as §6
# HL-60 [25] = experiment: Cytoprotective activity against actinomycin D-induced apoptosis in human HL60 cells assessed as increase in cell viability at 100 uM incubated for 1 hr followed by actinomycin D stimulation measured after 6 hrs by Alamar blue assay; format: functional, cell-based; summary of the method: as §6
# HL-60 [26] = experiment: Cytoprotective activity against H2O2-induced apoptosis in human HL60 cells assessed as increase in cell viability at 100 uM incubated for 1 hr followed by H2O2 stimulation measured after 4 hrs by phase contrast microscopy; format: functional, cell-based; summary of the method: as §5
# HL-60 [27] = experiment: Cytoprotective activity against H2O2-induced necrosis in human HL60 cells assessed as increase in cell viability at 1 to 5 mM incubated for 1 hr followed by H2O2 stimulation measured after 3 hrs by Alamar blue assay; format: functional, cell-based; summary of the method: as §3
# Rattus norvegicus [28] = experiment: Toxicity in Sprague-Dawley rat ischemia reperfusion-induced arrhythmia model assessed as mortality at 1 mg/kg, iv administered 5 mins before ischemia (reference value: 60%); format: organism-based; conditions: in vivo
# Rattus norvegicus [29] = experiment: Cardioprotective activity against Sprague-Dawley rat ischemia reperfusion-induced arrhythmia model assessed as ventricular fibrillation time at 3 mg/kg, iv administered 1 min before reperfusion (reference value: 96.3 +/- 24.1 sec); format: functional
# Rattus norvegicus [30] = experiment: Toxicity in Sprague-Dawley rat ischemia reperfusion-induced arrhythmia model assessed as mortality at 3 mg/kg, iv administered 1 min before reperfusion (reference value: 75%); format: organism-based; conditions: in vivo
# Rattus norvegicus [31] = experiment: Toxicity in Sprague-Dawley rat ischemia reperfusion-induced arrhythmia model assessed as mortality at 3 mg/kg, iv administered 5 mins before ischemia (reference value: 60%); format: organism-based; conditions: in vivo
# Rattus norvegicus [32] = experiment: Cardioprotective activity against Sprague-Dawley rat ischemia reperfusion-induced arrhythmia model assessed as ventricular fibrillation time at 1 mg/kg, iv administered 5 mins before ischemia (reference value: 95.3 +/- 13 sec); format: functional
# Rattus norvegicus [33] = experiment: Cardioprotective activity against Sprague-Dawley rat ischemia reperfusion-induced arrhythmia model assessed as ventricular fibrillation time at 3 mg/kg, iv administered 5 mins before ischemia (reference value: 95.3 +/- 13 sec); format: functional
smiles,measurement,setting,value
CCCNC1=C(c2cn(C)c3ccccc23)C(=O)N(C)C1=O,Activity,H9c2 [1],Non-Toxic
same,pIC50,H9c2 [2],5.36
same,Activity,Heart [3],Active
same,Activity,Heart [4],Active
same,pIC50,HL-60 [5],6.36
same,Stability,[6],Unstable
CN1C(=O)C(NCCCCN)=C(c2cn(C)c3ccccc23)C1=O,pIC50,HL-60 [5],5.89
CN1C(=O)C(Cc2c[nH]c3ccccc23)NC1=S (configuration not stated),Activity,Jurkat [7],Active
same,Activity,Jurkat [8],Active
same,Activity,Jurkat [9],Active
same,Activity,Jurkat [10],Active
same,Activity,HL-60 [11],inactive
same,Activity,Jurkat [12],Active
same,Activity,Jurkat [13],Active
CN1C(=O)C(NCCN)=C(c2cn(C)c3ccccc23)C1=O [listing 1 of 2 here],Activity,H9c2 [1],Non-Toxic
same,pIC50,H9c2 [2],5.31
same,pIC50,HL-60 [5],6.00
same,Stability,[6],Stable
CN1C(=O)C(NCCCCO)=C(c2cn(C)c3ccccc23)C1=O,pIC50,HL-60 [5],5.96
CNC1=C(c2cn(C)c3ccccc23)C(=O)N(C)C1=O,pIC50,HL-60 [5],6.04
CN1C(=O)C(NCCN)=C(c2cn(C)c3ccccc23)C1=O [listing 2 of 2 here],Activity,Heart [14],Active
same,Activity,Heart [15],Active
O=C1NCCc2c(OCCCCN3CCCCC3)cccc21,Activity,HL-60 [16],inactive
COC(=O)C[C@H](NC(=O)[C@H](C)NC(=O)[C@@H](NC(=O)OCc1ccccc1)C(C)C)C(=O)O (Cbz-Val-Ala-Asp(OMe)-OH),Activity,Jurkat [17],Active
same,Activity,HL-60 [18],Active
same,Activity,HL-60 [19],inactive
same,Activity,HL-60 [20],Active
same,Activity,HL-60 [21],Active
same,Activity,HL-60 [22],inactive
same,Activity,Jurkat [23],Active
same,Activity,HL-60 [24],Active
same,Activity,HL-60 [25],Active
same,Activity,HL-60 [26],Active
Cn1cnc(N)c2ncnc1-2,Activity,HL-60 [27],inactive
CCCCNC1=C(c2cn(C)c3ccccc23)C(=O)N(C)C1=O,pIC50,HL-60 [5],6.38
CN1C(=O)C(NCCCO)=C(c2cn(C)c3ccccc23)C1=O,pIC50,HL-60 [5],5.72
CN1C(=O)C(NCCN)=C(c2cn(C)c3ccccc23)C1=O.Cl,mortality,Rattus norvegicus [28],20%
same,Time,Rattus norvegicus [29],57 s
same,mortality,Rattus norvegicus [30],20%
same,mortality,Rattus norvegicus [31],0%
same,Time,Rattus norvegicus [32],38.2 s
same,Time,Rattus norvegicus [33],0 s
CN1C(=O)C(NCCCN)=C(c2cn(C)c3ccccc23)C1=O,pIC50,HL-60 [5],5.89
CCCCCCNC1=C(c2cn(C)c3ccccc23)C(=O)N(C)C1=O,pIC50,HL-60 [5],6.42
CN1C(=O)C(c2c[nH]c3ccccc23)=C(c2cn(CCCN)c3ccccc23)C1=O,Activity,H9c2 [1],Toxic
same,pIC50,H9c2 [2],5.52
CN1C(=O)C(NCCO)=C(c2cn(C)c3ccccc23)C1=O,pIC50,HL-60 [5],5.89
